From ChEMBL document CHEMBL5303300, “EUbOPEN Chemogenomics Library - Multiplex” (2023)
Where “and” joins values, the source holds several entries; their conditions need not be identical. Identical values can stand only once.

Columns and labels:
[1] = system: Fibroblast; experiment: Multiplex assay against human fibroblast; assay type: toxicity, cell-based; details: number of replicates 2
Method in brief: (§1)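 Live cells were stained at seeding with Hoechst33342, BioTracker Green Microtubule Cytoskeleton Dye, MitoTracker Red and Annexin V Alexa Fluor 680, then imaged on a CQ1 microscope at 37°C and 5% CO2 after compound addition. CellPathfinder machine-learning gating split cells into Hoechst high-intensity objects or normal cells. Normal cells were split into healthy, pyknosed or fragmented nuclei, and pyknosed cells into mitotic or apoptotic. Tubulin, mitochondrial-mass and membrane-permeability phenotypes are per cents of healthy-nucleus cells.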

[2] = system: HEK-293T; experiment: Multiplex assay against HEK293T; assay type: toxicity, cell-based; details: human, number of replicates 2; method in brief: as §1
[3] = 12 h, 1 µM, compound concentration 1 uM
[4] = 12 h, 10 µM, compound concentration 10 uM
[5] = 24 h, 1 µM, compound concentration 1 uM
[6] = 24 h, 10 µM, compound concentration 10 uM
[7] = 48 h, 1 µM, compound concentration 1 uM
[8] = 48 h, 10 µM, compound concentration 10 uM

CCCN(CCc1cccs1)[C@H]1CCc2c(O)cccc2C1 [ROTIGOTINE]
Population Apoptotic (%) [1, 3]: 73% and 35%
Population Fragmented Nuclei (%) [1, 3]: 9% and 11%
Population Healthy Nuclei (%) [1, 3]: 76% and 71%
Population Hoechst High Intensity Objects (%) [1, 3]: 0%
Population Membrane Permeable-Phenotype (%) [1, 3]: 6% and 3%
Population Mitochondria Different-Phenotype (%) [1, 3]: 2% and 0%
Population Mitotic Cells (%) [1, 3]: 26% and 64%
Population Normal (%) [1, 3]: 100% and 99%
Population Pyknosed Nuclei (%) [1, 3]: 14% and 16%
Population Tubulin-Different-Phenotype (%) [1, 3]: 15% and 10%
Population Fragmented Nuclei (%) [1, 4]: 17% and 18%
Population Healthy Nuclei (%) [1, 4]: 78% and 73%
Population Hoechst High Intensity Objects (%) [1, 4]: 0%
Population Membrane Permeable-Phenotype (%) [1, 4]: 0% and 1%
Population Mitochondria Different-Phenotype (%) [1, 4]: 0% and 1%
Population Mitotic Cells (%) [1, 4]: 50% and 86%
Population Normal (%) [1, 4]: 100%
Population Pyknosed Nuclei (%) [1, 4]: 4% and 7%
Population Tubulin-Different-Phenotype (%) [1, 4]: 13% and 14%
Population Apoptotic (%) [1, 5]: 52% and 46%
Population Fragmented Nuclei (%) [1, 5]: 9% and 12%
Population Healthy Nuclei (%) [1, 5]: 81% and 75%
Population Hoechst High Intensity Objects (%) [1, 5]: 0%
Population Membrane Permeable-Phenotype (%) [1, 5]: 4%
Population Mitochondria Different-Phenotype (%) [1, 5]: 0% and 1%
Population Mitotic Cells (%) [1, 5]: 47% and 53%
Population Normal (%) [1, 5]: 100% and 99%
Population Pyknosed Nuclei (%) [1, 5]: 9% and 12%
Population Tubulin-Different-Phenotype (%) [1, 5]: 7% and 6%
Population Fragmented Nuclei (%) [1, 6]: 24% and 14%
Population Healthy Nuclei (%) [1, 6]: 71% and 80%
Population Hoechst High Intensity Objects (%) [1, 6]: 0%
Population Membrane Permeable-Phenotype (%) [1, 6]: 1% and 0%
Population Mitochondria Different-Phenotype (%) [1, 6]: 0% and 2%
Population Normal (%) [1, 6]: 100%
Population Pyknosed Nuclei (%) [1, 6]: 3% and 5%
Population Tubulin-Different-Phenotype (%) [1, 6]: 10% and 8%
Population Apoptotic (%) [1, 7]: 36% and 68%
Population Fragmented Nuclei (%) [1, 7]: 11% and 13%
Population Healthy Nuclei (%) [1, 7]: 82% and 79%
Population Hoechst High Intensity Objects (%) [1, 7]: 0%
Population Membrane Permeable-Phenotype (%) [1, 7]: 3% and 2%
Population Mitochondria Different-Phenotype (%) [1, 7]: 0%
Population Mitotic Cells (%) [1, 7]: 63% and 31%
Population Normal (%) [1, 7]: 100%
Population Pyknosed Nuclei (%) [1, 7]: 5% and 7%
Population Tubulin-Different-Phenotype (%) [1, 7]: 5% and 3%
Population Apoptotic (%) [1, 8]: 87% and 80%
Population Fragmented Nuclei (%) [1, 8]: 19% and 20%
Population Healthy Nuclei (%) [1, 8]: 76% and 77%
Population Hoechst High Intensity Objects (%) [1, 8]: 0%
Population Membrane Permeable-Phenotype (%) [1, 8]: 3% and 1%
Population Mitochondria Different-Phenotype (%) [1, 8]: 0%
Population Mitotic Cells (%) [1, 8]: 12% and 20%
Population Normal (%) [1, 8]: 100%
Population Pyknosed Nuclei (%) [1, 8]: 4% and 2%
Population Tubulin-Different-Phenotype (%) [1, 8]: 9% and 3%
Population Apoptotic (%) [2, 3]: 43% and 35%
Population Fragmented Nuclei (%) [2, 3]: 3% and 1%
Population Healthy Nuclei (%) [2, 3]: 83% and 85%
Population Hoechst High Intensity Objects (%) [2, 3]: 9% and 5%
Population Membrane Permeable-Phenotype (%) [2, 3]: 1% and 2%
Population Mitochondria Different-Phenotype (%) [2, 3]: 13% and 14%
Population Mitotic Cells (%) [2, 3]: 56% and 64%
Population Normal (%) [2, 3]: 90% and 94%
Population Pyknosed Nuclei (%) [2, 3]: 12%
Population Tubulin-Different-Phenotype (%) [2, 3]: 50% and 48%
Total Cell Count [2, 3]: 619 and 758
Population Apoptotic (%) [2, 4]: 39% and 66%
Population Fragmented Nuclei (%) [2, 4]: 3% and 2%
Population Healthy Nuclei (%) [2, 4]: 88%
Population Hoechst High Intensity Objects (%) [2, 4]: 8% and 5%
Population Membrane Permeable-Phenotype (%) [2, 4]: 4% and 2%
Population Mitochondria Different-Phenotype (%) [2, 4]: 13% and 17%
Population Mitotic Cells (%) [2, 4]: 60% and 33%
Population Normal (%) [2, 4]: 91% and 94%
Population Pyknosed Nuclei (%) [2, 4]: 7% and 8%
Population Tubulin-Different-Phenotype (%) [2, 4]: 66% and 65%
Total Cell Count [2, 4]: 592 and 535
Population Apoptotic (%) [2, 5]: 20% and 41%
Population Fragmented Nuclei (%) [2, 5]: 6% and 5%
Population Healthy Nuclei (%) [2, 5]: 89% and 88%
Population Hoechst High Intensity Objects (%) [2, 5]: 8%
Population Membrane Permeable-Phenotype (%) [2, 5]: 2%
Population Mitochondria Different-Phenotype (%) [2, 5]: 3%
Population Mitotic Cells (%) [2, 5]: 80% and 58%
Population Normal (%) [2, 5]: 91%
Population Pyknosed Nuclei (%) [2, 5]: 3% and 6%
